Results: article PMC2151622 (The Journal of General Physiology, 2007)
Numbering of substitutions follows the chain as printed. Like-named read-outs stand apart in the source and are kept apart here.

Assays:
Assay type in all cases: cell-based, rabbit
D444C-EAAC1 = biological target: T1, D444C-EAAC1 (Oryctolagus cuniculus, UniProt P31597, D444C); experiment: Blockade of sodium-dependent transient currents; conditions: for Decay time of transient currents blocked: at −100 mV
T1 sequence (P31597 1-524 D444C): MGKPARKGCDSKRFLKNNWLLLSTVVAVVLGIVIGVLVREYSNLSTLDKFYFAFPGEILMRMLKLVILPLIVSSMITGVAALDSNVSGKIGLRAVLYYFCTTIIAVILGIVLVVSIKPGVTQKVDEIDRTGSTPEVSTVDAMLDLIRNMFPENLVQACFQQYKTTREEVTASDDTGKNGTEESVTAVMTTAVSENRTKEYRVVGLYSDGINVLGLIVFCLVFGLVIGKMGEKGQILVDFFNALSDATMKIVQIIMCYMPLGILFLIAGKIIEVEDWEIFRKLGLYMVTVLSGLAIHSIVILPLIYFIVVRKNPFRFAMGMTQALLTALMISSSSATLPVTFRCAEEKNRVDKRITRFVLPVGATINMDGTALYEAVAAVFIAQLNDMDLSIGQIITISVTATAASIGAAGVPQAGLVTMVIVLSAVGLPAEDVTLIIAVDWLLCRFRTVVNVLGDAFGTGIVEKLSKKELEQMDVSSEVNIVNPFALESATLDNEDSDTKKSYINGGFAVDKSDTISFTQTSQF
Method in brief: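 Steps from −25 mV to −100…+40 mV. Transients taken as current without minus current with compound. Charge is the sum of integrals at −100 and +40 mV, normalised to 10 mM of the same compound. IC50 from a generalized Hill fit; decay from a first-order exponential; 3–10 oocytes.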

D444E-EAAC1 = biological target: T2, D444E-EAAC1 (Oryctolagus cuniculus, UniProt P31597, D444E); experiment: Blockade of sodium-dependent transient currents
T2 sequence (P31597 1-524 D444E): T1 sequence (P31597 1-524 D444C) with C444E
Method in brief: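 Oocytes expressing the mutant were voltage clamped in ND96 (pH 7.5, HEPES) and stepped from −25 mV. Transients are buffer current minus buffer-plus-compound current. Charge is the sum of current–time integrals at −100 and +80 mV, normalised to 1 mM L-aspartate or 15 mM succinate, and fitted to a generalized Hill equation. Decay constants come from a first-order exponential fit; mean ± SEM of 3–10 oocytes.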

D444S-EAAC1 = biological target: T3, D444S-EAAC1 (Oryctolagus cuniculus, UniProt P31597, D444S); experiment: Blockade of sodium-dependent transient currents; conditions: for Decay time of transient currents blocked: at −100 mV
T3 sequence (P31597 1-524 D444S): T1 sequence (P31597 1-524 D444C) with C444S
Method in brief: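 Oocytes expressing the mutant were clamped in sodium ND96 and given 250-ms pulses from −25 mV to −100…+40 mV, with and without compound; TBOA was added to a stopped bath. Isolated transients (without minus with compound) were integrated at −100 and +40 mV and summed. Charge was normalised to 10 mM of each compound and Hill-fitted; 4–6 oocytes. Decay came from an exponential fit; 3–10 oocytes.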

WT-EAAC1 = biological target: T4, WT-EAAC1 (Oryctolagus cuniculus, UniProt P31597); conditions: NaSCN-based buffer
T4 sequence (P31597 1-524): T1 sequence (P31597 1-524 D444C) with C444D
Method in brief: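 Two-electrode voltage clamp of oocytes in buffer with all NaCl replaced by NaSCN, grounded through a 2% agarose/2 M KCl bridge. Compounds were 2 mM; TBOA (10 μM) was added to a stopped bath. Steps from −25 mV to −100…+40 mV. Net steady-state current (with minus without) was normalised to the L-aspartate current at +40 mV; mean ± SEM of 3 oocytes (L-aspartate n = 6).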

D444C mutant EAAC1 = biological target: T5, D444C mutant EAAC1 (Oryctolagus cuniculus, UniProt P31597, D444C); conditions: 10 min
T5 sequence (P31597 1-524 D444C): T1 sequence (P31597 1-524 D444C)

T448A mutant EAAC1 = biological target: T6, T448A mutant EAAC1 (Oryctolagus cuniculus, UniProt P31597, T448A); experiment: Uptake of D-[3H]-aspartate in Xenopus laevis oocytes expressing T448A; conditions: 20 min in ND96
T6 sequence (P31597 1-524 T448A): T1 sequence (P31597 1-524 D444C) with C444D, T448A

D444N mutant EAAC1 = biological target: T7, D444N mutant EAAC1 (Oryctolagus cuniculus, UniProt P31597, D444N); experiment: Blockade of transient currents
T7 sequence (P31597 1-524 D444N): T1 sequence (P31597 1-524 D444C) with C444N

Structure (SMILES): N[C@H](C(=O)O)[C@H](OCc1ccccc1)C(=O)O (racemic) [TBOA, DL-threo-β-benzyloxyaspartate]
- Decay time of transient currents blocked (D444C-EAAC1; D444C, 10 μM D,L-TBOA): 4.8 ± 0.3 ms
- IC50 (D444C-EAAC1; read-out: IC50 for substrates/blockers of charge movements, D444C, Xenopus oocytes, mean ± SEM): 1.9 ± 0.2 µM
- Decay time of transient currents blocked (D444E-EAAC1; 10 μM D,L-TBOA, at +80 mV): 5.6 ± 1.2 ms
- IC50 (D444E-EAAC1; read-out: IC50 for substrates/blockers of charge movements, Xenopus oocytes, mean ± SEM): 1.8 ± 0.4 µM
- Decay time of transient currents blocked (D444S-EAAC1; D444S, 160 μM D,L-TBOA): 6 ± 0.6 ms
- IC50 (D444S-EAAC1; read-out: IC50 for substrates/blockers of charge movements, D444S, Xenopus oocytes, mean ± SEM): 31 ± 8 µM
- Effect on the anion conductance (WT-EAAC1; 10 μM D,L-TBOA): decreased

Structure (SMILES): N[C@H](CC(=O)O)C(=O)O [D-Aspartate, D-aspartate]
- IC50 (D444C-EAAC1): 8 ± 1 µM
- Decay time of transient currents blocked (D444C-EAAC1; D444C, 10 mM compound): 18.4 ± 1 ms
- IC50 (D444S-EAAC1): 1370 ± 360 µM
- Decay time of transient currents blocked (D444S-EAAC1; D444S, 10 mM compound): 12.8 ± 0.6 ms

Structure (SMILES): [3H]C(C(=O)O)C([3H])(N)C(=O)O [D-[^3H]-aspartate, D-[2,3-^3H]-aspartic acid]
- D-[3H]-aspartate uptake relative to WT-EAAC1 (D444C mutant EAAC1): ~5%
- Uptake of D-[3H]-aspartate relative to WT (T448A mutant EAAC1): ~20%

Structure (SMILES): NCCCC(=O)O [GABA]
- Inhibition of the transient currents (D444S-EAAC1; D444S, 5 mM, sodium 96 mM): unable to inhibit
- Effect on the anion conductance (WT-EAAC1; 2 mM): not seen

Structure (SMILES): O=C(O)CCCC(=O)O [Glutarate, glutarate]
- IC50 (D444C-EAAC1): 260 ± 40 µM
- Inhibition of transient currents of similar size as succinate (D444S-EAAC1; D444S, 2 mM, unpublished data): capable of inhibiting

Structure (SMILES): N[C@@H](CCC(=O)O)C(=O)O [L-Glutamate, L-glutamate]
- IC50 (D444C-EAAC1): 29 ± 3 µM
- Decay time of transient currents blocked (D444C-EAAC1; D444C, 10 mM compound): 17.7 ± 1 ms
- IC50 (D444E-EAAC1; IC50 for substrates/blockers of charge movements, Xenopus oocytes, mean ± SEM): 24.4 ± 2.2 µM
- IC50 (D444N mutant EAAC1): 718 ± 217 µM
- IC50 (D444S-EAAC1): 1220 ± 160 µM
- Decay time of transient currents blocked (D444S-EAAC1; D444S, 10 mM compound): 11.0 ± 1.2 ms
